Experimental data collected from several papers.
Lines come from different studies, so protocols differ.

Cc1ccc2cncc(N3CCc4c(cc(Cn5ccnc5)cc4-c4cn(C)nc4C(F)(F)F)C3=O)c2c1
AUC(0-inf) (male CD-1 mouse, plasma; intravenous, 3 mg/kg): 3870 ng·h/mL

CC=Cc1ccc(O)c(OC)c1
AUC(0-inf) (mouse, plasma; intranasal, 100 mg/kg): 10100 ng·h/mL

Cc1cc(Nc2ccc(S(F)(F)(F)(F)F)cc2)n2ncnc2n1
AUC(0-inf) (male Swiss mouse, plasma; oral, 100 mg/kg, single dose): 942 µM·h

CNC(=O)c1cc(OC)cc2c(N3CCc4c(cc(Cn5ccnc5)cc4-c4cn(C)nc4C(F)(F)F)C3=O)ccnc12
AUC(0-inf) (male CD-1 mouse, plasma; oral, 50 mg/kg): 145000 ng·h/mL

CN1C(=O)c2ccccc2[S@+]([O-])c2ccc(C(=O)NCCc3cccs3)cc21
AUC(0-inf) (male C57BL/6 mouse, brain; intraperitoneal, 30 mg/kg, single dose): 1430 ng·h/mL

CCc1cc(OC)c2nccc(N3CCc4c(cc(Cn5ccnc5)cc4-c4cn(C)nc4C(F)(F)F)C3=O)c2c1
AUC(0-inf) (male CD-1 mouse, plasma; oral, 50 mg/kg): 108000 ng·h/mL

COc1cc2c(Nc3ccc(Cl)c(Cl)c3F)ncnc2cc1OC[C@@H]1C[C@@H]2CN(C)C[C@@H]2C1
AUC(0-inf) (FVB mouse, brain; oral, 70 mg/kg, single dose): 158000 ng·h/mL

COc1cc(OC)c2nccc(N3CCc4c(cc(Cn5ccnc5)cc4-c4cn(C)nc4C(F)(F)F)C3=O)c2c1
AUC(0-inf) (male CD-1 mouse, plasma; oral, 50 mg/kg): 60600 ng·h/mL

O=S(=O)(c1ccc(-c2ccc3nccc(Nc4ccncn4)c3c2)cc1)N1CCOCC1
AUC(0-inf) (female BALB/c mouse, plasma; intraperitoneal, 10 mg/kg): 9520 ng·h/mL

COc1nc(-c2cc(C)c(N[C@@H](C)c3c(F)cc(F)cc3F)nn2)ccc1-n1cnc(C)c1
AUC(0-inf) (male CD-1 mouse, plasma; intravenous, 1 mg/kg, single dose): 2500 ng·h/mL

Cc1nc(-c2cnc(NC(C)C)n(C)c2=O)ccc1Oc1ccnc(-c2cnn(C)c2)c1
AUC(0-inf) (female mouse, plasma; oral, 15 mg/kg, single dose): 127000 ng·h/mL

CNCCN(C)c1cc(C#N)cc(CCc2cc(C)cc(N)n2)c1
AUC(0-inf) (male BALB/c mouse, plasma; oral, 10 mg/kg): 182 ng·h/mL

CCc1cc(C(=O)NC)c2nccc(N3CCc4c(cc(Cn5ccnc5)cc4-c4cn(C)nc4C(F)(F)F)C3=O)c2c1
AUC(0-inf) (male CD-1 mouse, plasma; oral, 50 mg/kg): 122000 ng·h/mL

CC[C@H](C)[C@@H]1NC(=O)[C@@](C)(NC(=O)[C@H](CCCNC(=N)N)NC(=O)[C@H](CC(C)C)NC(=O)[C@@H](NC(=O)[C@H](CCC(N)=O)NC(=O)[C@H](CC(C)C)NC(C)=O)[C@@H](C)O)CCCC=CCCC[C@@](C)(C(=O)N[C@@H](CC(C)C)C(=O)N[C@@H](Cc2ccc3ccccc3c2)C(N)=O)NC(=O)[C@H](CCCNC(=N)N)NC(=O)[C@H](CCC(N)=O)NC1=O
AUC(0-inf) (male BALB/c mouse, plasma; intraperitoneal, 5 mg/kg): 102000 ng·h/mL

CN1CCN(C(=O)CN[C@@H]2C[C@H]2c2ccc(OCc3ccccc3)cc2)CC1
AUC(0-inf) (mouse, plasma; intraperitoneal, 10 mg/kg): 1720 ng·h/mL

CC(C)(C)c1ccc(O)c(CN(Cc2cc(C(C)(C)C)ccc2O)C2CCC(NC(N)=O)CC2)c1 (stereo not shown)
AUC(0-inf) (male C57BL/6 mouse, plasma; intraperitoneal, 10 mg/kg, single dose): 10800 ng·h/mL

Cc1ccc(NC(=O)c2ccc(CN3CCN(C)CC3)cc2)cc1Nc1nccc(-c2cncc(-c3oncc3C)c2)n1
AUC(0-inf) (male C57BL/6 mouse, brain; oral, 100 mg/kg/day): 1200 ng·h/mL

COc1ccc2c(=O)cc(-c3ccccc3)oc2c1O
AUC(0-inf) (male CD-1 mouse, plasma; oral, 50 mg/kg): 1.67 ng·h/mL

CCNc1nc2c(c(N3CC(=O)Nc4cc(OC)ccc43)n1)CCC2
AUC(0-inf) (female C57BL/6 mouse, plasma; intravenous, 4 mg/kg, single dose): 620 ng·h/mL

c1ccc(-c2nc(N3CCC(c4ccccn4)C3)c3ccccc3n2)nc1 (stereo not shown)
AUC(0-inf) (female BALB/c mouse, plasma; oral, 50 mg/kg): 10500 ng·h/mL

COc1ccc2nccc(N3CCc4c(cc(Cn5ccnc5)cc4-c4cn(C)nc4C(F)(F)F)C3=O)c2c1
AUC(0-inf) (male CD-1 mouse, plasma; oral, 10 mg/kg): 2100 ng·h/mL

COc1nc(-c2cc(C)c(N[C@@H](C)c3cc(F)cc(F)c3)nn2)ccc1-n1cnc(C)c1
AUC(0-inf) (male CD-1 mouse, plasma; oral, 5 mg/kg, single dose): 13800 ng·h/mL
